Only some compounds are listed: those with a hit (about 9.4% of all), similar ones and a draw of the others.
L major viab: Leishmania major promastigote growth inhibition | inhibition, % at 10 µM | Leishmania major promastigotes, resazurin fluorescence viability | 9% of 200,000 active; in the data active = inhibition above about 50%;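 also: promastigotes grown with compound for 44 hours at 28 °C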
T cruzi inh: T. cruzi replication inhibition; T. cruzi beta-gal in NIH3T3, luminescence, 90 h; inhibition, % (test concentration not listed); 1.4% of 300,000 active;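 active = mean inhibition across valid replicates above about 55%, limit read from the data; inconclusive = mean below that limit but half or more replicates reach it; inactive = mean below it, under half of replicates reach it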;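 also: signal also drops with host cell toxicity which is not excluded here; higher percent means less beta-gal luminescence so fewer parasites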
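System: NIH/3T3 fibroblasts plus reporter T. cruzi. Medium: DMEM plus 2% FBS. Probe or stimulus: 5000 reporter trypomastigotes per well. Compound: single 50 nL compound addition per well in DMSO. Incubation: co-culture of at least 90 h after 3 h attachment. Detection: GalScreen β-gal luminescence, detergent lysis, 60 min. Evaluation: parasite load inhibition, %.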
SKKanGAS inh: SKKanGAS growth inhibition. S. pyogenes SKKanGAS, kanamycin growth, BacTiter-Glo, 6 h. inhibition, % at 7.5 µM. 1.3% of 300,000 active;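 active = mean replicate score, as percent of positive control median, at least 50; inconclusive = mean below 50 but one replicate at or above 50; inactive = mean and every replicate below 50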;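 also: strain carries kanamycin resistance gene driven by streptokinase promoter and grows in 40 µg/ml kanamycin; loss of luminescence reflects streptokinase promoter inhibition or plain growth inhibition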
Mdm2-MdmX inh: disrupts the human Mdm2-MdmX interaction | O15151+Q00987 | SaOS-2 split-luciferase Mdm2/MdmX complementation, luminescence | inhibition, % at 8 µM | 3% of 330,000 active | AID 485346;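 active = inhibition of at least 50% at 8 µM in the primary screen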
Target sequence (O15151 whole entry, looked up): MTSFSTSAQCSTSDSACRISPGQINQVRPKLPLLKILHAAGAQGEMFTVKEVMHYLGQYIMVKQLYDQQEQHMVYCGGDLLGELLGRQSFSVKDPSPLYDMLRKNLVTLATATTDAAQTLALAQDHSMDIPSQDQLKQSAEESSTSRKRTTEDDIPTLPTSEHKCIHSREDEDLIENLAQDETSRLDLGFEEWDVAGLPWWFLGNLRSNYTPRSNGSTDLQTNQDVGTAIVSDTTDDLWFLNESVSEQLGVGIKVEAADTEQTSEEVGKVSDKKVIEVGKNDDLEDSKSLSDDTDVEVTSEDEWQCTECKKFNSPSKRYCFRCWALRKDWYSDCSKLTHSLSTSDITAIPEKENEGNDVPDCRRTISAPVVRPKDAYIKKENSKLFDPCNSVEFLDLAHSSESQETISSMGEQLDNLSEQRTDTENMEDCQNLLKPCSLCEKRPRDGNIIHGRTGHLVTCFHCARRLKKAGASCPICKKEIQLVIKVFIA
Target sequence (Q00987 whole entry, looked up): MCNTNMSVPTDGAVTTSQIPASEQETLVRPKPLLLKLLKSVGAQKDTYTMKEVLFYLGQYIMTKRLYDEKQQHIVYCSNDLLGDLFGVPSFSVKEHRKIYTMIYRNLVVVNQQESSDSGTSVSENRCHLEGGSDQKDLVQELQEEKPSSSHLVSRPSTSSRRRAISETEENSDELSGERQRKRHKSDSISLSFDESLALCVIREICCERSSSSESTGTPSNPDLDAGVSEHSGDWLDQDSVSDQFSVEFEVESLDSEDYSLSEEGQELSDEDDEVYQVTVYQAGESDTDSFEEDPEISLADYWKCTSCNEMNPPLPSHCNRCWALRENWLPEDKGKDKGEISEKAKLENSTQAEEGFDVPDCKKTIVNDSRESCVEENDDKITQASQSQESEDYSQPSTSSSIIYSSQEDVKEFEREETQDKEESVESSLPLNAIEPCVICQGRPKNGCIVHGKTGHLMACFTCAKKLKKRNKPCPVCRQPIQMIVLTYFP
CSC inhib: cancer stem cell inhibition. cancer stem cell-like cells viability, luminescence. inhibition, % at 7.5 µM. 1.1% of 300,000 active. AID 2717; in the data active = inhibition above about 75%; inconclusive = no clear call, values can overlap the other calls; tested in HMLE shEcad cells
Beta apoptosis: blocks beta cell apoptosis. 0.8% of 300,000 active. INS-1E cytokine-induced death, ATP luminescence, 48 h; percent of positive-control rescue, neutral wells zero. protection from apoptosis, % (concentration not given with the values);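 active = Every replicate reaches about 75%, or at least half do and their mean reaches it too, limit read from the data; inconclusive = At least half of replicates reach the limit but their mean does not; inactive = Under half of replicates reach the limit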;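 also: higher means more ATP so stronger rescue from cytokine killing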
Hits are given with their value; - = inactive; ? = inconclusive; . = no result shown.

SMILES	L major viab	T cruzi inh	SKKanGAS inh	Mdm2-MdmX inh	CSC inhib	Beta apoptosis
CCCNc1nc(N2CCCC2)nc(N2CCCC2)n1	89.4	-	-	-	-	-
COc1ccc(NS(=O)(=O)c2ccc(N3CCOCC3)c(NC(=O)c3ccc(F)cc3)c2)cc1	72	-	-	-	-	-
CCN1/C(=C2/OC(=S)N(C)C2=O)Sc2ccccc21	-	.	.	.	.	.
Cn1cnc([N+](=O)[O-])c1Oc1ccc2ccccc2c1	81	-	-	-	-	-
CC(Sc1nnc2c(n1)[nH]c1ccccc12)C(=O)N(C)C1CCCCC1 (stereo unspecified)	.	-	-	-	-	100
O=C(Cn1nc(-c2ccccc2)ccc1=O)Nc1ccc(-n2cnnn2)cc1	.	-	-	-	-	-
CC(C)(C)OC(=O)C[C@H]1C/C=C\C[C@@H](CC(=O)NCCO)C(=O)NCCOC1=O	.	.	.	-	.	-
Nc1nc2n(n1)C(c1cccc(Br)c1)CC(c1ccccc1)N2 (stereo unspecified)	78	-	-	-	-	-
Cc1nc(-c2ccc(Cl)cc2)sc1C1(C)CC(c2cccc([N+](=O)[O-])c2)=NO1 (stereo unspecified)	.	-	-	-	-	-
COc1cc(/C=C(\C#N)C(=O)Nc2ccccn2)ccc1O	.	-	-	-	-	-
Cc1cc(C)c(C(=O)COC(=O)c2ccc([N+](=O)[O-])o2)cc1C	-	-	-	-	-	-
COc1cc(C2NC(=O)NC(c3ccccc3)=C2C(C)=O)cc([N+](=O)[O-])c1O (stereo unspecified)	-	-	-	-	-	-
CCCCNS(=O)(=O)c1cc(-c2nn(C)c(=O)c3ccccc23)ccc1C	.	-	-	-	-	-
CCOc1c(OC)cccc1C1CC(=O)Nc2cc(OC)c(OC)cc21 (stereo unspecified)	-	-	-	-	-	-
Cc1cc2c3c(c1)C(C)(c1ccccc1)CC(C)(C)N3C(=O)C21C(C#N)=C(N)OC2=C1C(=O)CC(C)(C)C2 (stereo unspecified)	51	-	.	-	.	-
Cc1cccc(NC(=S)NC2CC3CCCC(C2)N3CC(C)C)c1C (stereo unspecified)	89	-	-	-	-	-
COc1ccc(-c2cc(C(=O)N3CCN(c4ccccc4F)CC3)c3ccccc3n2)c(OC)c1	.	-	-	-	-	-
Clc1ccc(-c2nnnn2-c2ccc(Cl)c(Cl)c2)cc1Cl	-	.	58.4	-	?	-
CCCCc1c(C)c(C#N)c2[nH]c3ccccc3n2c1=O	65	-	-	-	-	-
O=C(Nc1ccncc1)c1ccc(-c2ccccc2)cc1	-	58	-	-	-	-
Fc1ccc(N2CCN(Cc3cnc(Cl)s3)CC2)cc1	-	-	-	-	-	-
Cc1cccc(-n2c(SCC(=O)NCc3ccco3)nc3ccccc3c2=O)c1	-	-	-	-	.	-
NNc1nc2c(F)cc(F)cc2s1	95	-	-	-	-	-
Cc1ccc(CNc2ncc(-c3ccc4c(c3)OCO4)n2C)cc1	87.6	-	-	-	-	-
COc1cccc(/C=C/C(=O)OCC(=O)NC(=O)NC2CCCCC2)c1	.	-	-	-	.	-
SMILES	L major viab	T cruzi inh	SKKanGAS inh	Mdm2-MdmX inh	CSC inhib	Beta apoptosis
CCCCN(C(=O)CCSc1ccc(F)cc1)c1c(N)n(Cc2ccccc2)c(=O)[nH]c1=O	.	-	-	-	.	-
Cc1csc(NC(=O)CSc2nnc(Cc3cccn3C)n2CCc2ccccc2)n1	51	.	.	-	-	-
CC1CCCC(NC(=O)c2cn(C)c3ccc(S(=O)(=O)N4CCCC4)cc3c2=O)C1C (stereo unspecified)	62.9	-	-	-	-	-
COc1cc(C(=O)Oc2ccccc2/C=N/NC(=O)c2ccc(C)cc2)cc(OC)c1OC	76	-	-	-	-	103
C/C(=C/CCC(C)C1CCC2(C)C3CCC4C(C)(C)C(=O)CCC4(C)C3=CCC12C)C(=O)O (stereo unspecified)	.	-	105.1	.	.	.
CCCN1C2CCCC1CC(NC(=S)Nc1cc(C)ccc1C)C2 (stereo unspecified)	90	-	-	-	-	-
O=C(Cc1ccc2c(c1)OCO2)NN=Cc1ccc([N+](=O)[O-])o1	.	.	.	-	-	-
CSc1ncccc1C(=O)N1CCN(S(=O)(=O)c2ccc(C)cc2)CC1	.	-	-	-	-	-
S=c1[nH]nc(-c2cc(-c3ccccc3)n[nH]2)n1/N=C/c1cccc(Cl)c1	.	-	60.0	-	-	-
CC1(O)CC(c2ccc(Cl)cc2)=NN1C(=O)c1ccc([N+](=O)[O-])cc1 (stereo unspecified)	-	-	-	-	86	-
CCC1CCc2sc(C(=O)N3CCCN(C)CC3)cc2C1 (stereo unspecified)	.	-	-	-	-	-
O=C(Cn1nnc2ccccc21)Nc1ccccc1[N+](=O)[O-]	-	-	-	-	.	-
COc1ccccc1N(C)S(=O)(=O)c1ccc(C(=O)OCC(=O)N(C(C)C)C(C)C)cc1	100.0	-	-	-	-	-
O=C1c2ccccc2C(=O)C1c1ccnc2ccccc12	-	-	-	-	-	-
COC(=O)C1C(=O)C2=C(CC1C)NC(C)=C(C(=O)OC1CCCC1)C2c1ccc(N(C)C)cc1 (stereo unspecified)	59	-	.	-	-	.
COc1ccc(OCc2cc(C(=O)NCC(C)Oc3cccnc3)no2)c(Cl)c1 (stereo unspecified)	.	-	-	-	-	.
Cc1ccccc1CC(=O)Nc1ccc(C(=O)N2CCCC2)cc1	.	-	-	-	-	-
Cc1[nH]ccc(=O)c1Oc1ncc(C(F)(F)F)cc1Cl	-	-	-	-	-	-
CCN(CC)CCc1c(C)[nH]c(C(=O)OCc2ccccc2)c1C	100.1	-	-	-	-	-
O=C(COC(=O)COc1ccc(Cl)cc1)Nc1ccc(N2CCOCC2)cc1	-	-	-	-	-	-
Cc1ccc(NC(=O)c2ccccc2Cl)c(Cl)c1	-	-	-	-	-	-
COc1ccc(NC(=O)c2nn(C)c(=O)c3ccccc23)cc1S(=O)(=O)Nc1ccccc1Cl	60.3	-	-	-	-	-
COc1ccc(N=C2SC(CC(=O)Nc3ccccc3OC)C(=O)N2Cc2ccco2)cc1 (stereo unspecified)	99.2	-	-	-	-	-
CC(C)C(NS(=O)(=O)c1ccccc1)C(=O)N1CCN(C(=O)c2ccco2)CC1 (stereo unspecified)	.	-	-	-	-	-
Cc1cc(C)n2nc(SC(C)C(=O)N(C)c3ccccc3)nc2n1 (stereo unspecified)	.	.	.	-	-	-
SMILES	L major viab	T cruzi inh	SKKanGAS inh	Mdm2-MdmX inh	CSC inhib	Beta apoptosis
COc1ccc(-c2nn(-c3ccccc3)cc2/C=C(\C#N)C(N)=O)cc1[N+](=O)[O-]	-	-	-	-	-	-
CN1CCN(c2ccc([N+](=O)[O-])cc2C(=O)N2CCOCC2)CC1	-	-	-	-	-	-
COc1cc(OC)c(OC)cc1CN1CCC(O)CC1	.	-	-	-	-	-
CC(Sc1nc2cc(Cl)ccc2s1)C(=O)Nc1cccc(S(=O)(=O)N2CCOCC2)c1 (stereo unspecified)	62	-	-	-	-	-
COc1ccc(C(=O)/C=C/c2ccc(OC)c(O)c2)c(F)c1	82.1	-	-	-	-	-
Cc1occc1-c1nnc(SCC(=O)Nc2ccccc2)n1CCc1ccccc1	66	-	-	-	-	-
Cc1c(C(=O)N(C)C)sc2nc(-c3ccccn3)[nH]c(=O)c12	-	-	-	-	-	-

High-throughput results (PubChem BioAssay)
